Reference: ChEMBL document CHEMBL1130231, “Betidamino acid scan of the GnRH antagonist acyline” (J Med Chem, 1997)

The molecules below were run against T1, Gonadotropin-releasing hormone receptor (Rattus norvegicus, UniProt P30969) (assay: Inhibition of binding of radiolabeled histrelin to Gonadotropin-releasing hormone receptor (GnRHr) in rat pituitary gland membranes).
T1 sequence (P30969 whole entry): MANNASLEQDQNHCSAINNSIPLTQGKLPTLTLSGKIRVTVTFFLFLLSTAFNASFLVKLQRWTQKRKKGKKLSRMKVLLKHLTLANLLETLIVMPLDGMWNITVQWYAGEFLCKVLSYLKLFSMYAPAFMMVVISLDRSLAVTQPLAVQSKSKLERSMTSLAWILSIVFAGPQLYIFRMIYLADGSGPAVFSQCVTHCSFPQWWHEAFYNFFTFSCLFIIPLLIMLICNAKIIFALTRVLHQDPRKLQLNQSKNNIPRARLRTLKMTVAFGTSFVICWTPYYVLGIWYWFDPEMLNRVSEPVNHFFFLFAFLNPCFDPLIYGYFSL
Assay type: cell membranes, Membrane
How it was run: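 Rat anterior pituitary membranes (male and female glands equal numbers), homogenized in 0.32 M sucrose/aprotinin, 4000g pellet, diluted 15-fold in 10 mM Hepes, 0.2% BSA, pH 7.6. Filtration onto PEI-treated glass filters, scintillation counting. IC50 in nM, duplicate, n = 1.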
Work on CC(=O)Nc1ccc(C[C@H](NC(=O)[C@@H](NC=O)NC(=O)[C@@H](Cc2cccnc2)NC(=O)[C@@H](Cc2ccc(Cl)cc2)NC(=O)[C@@H](Cc2ccc3ccccc3c2)NC(C)=O)C(=O)N[C@H](Cc2ccc(NC(C)=O)cc2)C(=O)N[C@@H](CC(C)C)C(=O)N[C@@H](CCCCNC(C)C)C(=O)N2CCC[C@H]2C(=O)N[C@H](C)C(N)=O)cc1 (single isomer, unassigned) yielded an IC50 of 0.63 nM.
CC(=O)Nc1ccc(C[C@H](NC(=O)[C@H](CO)NC(=O)[C@@H](Cc2cccnc2)NC(=O)[C@@H](Cc2ccc(Cl)cc2)NC(=O)[C@@H](Cc2ccc3ccccc3c2)NC(C)=O)C(=O)N[C@H](Cc2ccc(NC(C)=O)cc2)C(=O)N[C@@H](CC(C)C)C(=O)N[C@@H](CCCCNC(C)C)C(=O)N2CCC[C@H]2C(=O)N[C@H](NC=O)C(N)=O)cc1 (single isomer, unassigned) showed an IC50 of 0.59 nM.
CC(=O)Nc1ccc(C[C@H](NC(=O)[C@H](CO)NC(=O)[C@@H](Cc2cccnc2)NC(=O)[C@@H](Cc2ccc(Cl)cc2)NC(=O)[C@@H](NC(C)=O)NC(=O)c2ccc3ccccc3c2)C(=O)N[C@H](Cc2ccc(NC(C)=O)cc2)C(=O)N[C@@H](CC(C)C)C(=O)N[C@@H](CCCCNC(C)C)C(=O)N2CCC[C@H]2C(=O)N[C@H](C)C(N)=O)cc1 showed an IC50 of 3 nM.
CC(=O)Nc1ccc(C[C@H](NC(=O)[C@H](CO)NC(=O)[C@@H](NC(=O)c2cccnc2)NC(=O)[C@@H](Cc2ccc(Cl)cc2)NC(=O)[C@@H](Cc2ccc3ccccc3c2)NC(C)=O)C(=O)N[C@H](Cc2ccc(NC(C)=O)cc2)C(=O)N[C@@H](CC(C)C)C(=O)N[C@@H](CCCCNC(C)C)C(=O)N2CCC[C@H]2C(=O)N[C@H](C)C(N)=O)cc1 was tested, and the IC50 was 0.63 nM.
In the case of CC(=O)Nc1ccc(C[C@H](NC(=O)[C@H](CO)NC(=O)[C@@H](NC(=O)[C@@H](Cc2ccc(Cl)cc2)NC(=O)[C@@H](Cc2ccc3ccccc3c2)NC(C)=O)N(C)C(=O)c2cccnc2)C(=O)N[C@H](Cc2ccc(NC(C)=O)cc2)C(=O)N[C@@H](CC(C)C)C(=O)N[C@@H](CCCCNC(C)C)C(=O)N2CCC[C@H]2C(=O)N[C@H](C)C(N)=O)cc1 (single isomer, unassigned), the IC50 is reported as 36 nM.
CC(=O)Nc1ccc(C[C@H](NC(=O)[C@H](CO)NC(=O)[C@@H](Cc2cccnc2)NC(=O)[C@@H](Cc2ccc(Cl)cc2)NC(=O)[C@@H](Cc2ccc3ccccc3c2)NC(C)=O)C(=O)N[C@H](Cc2ccc(NC(C)=O)cc2)C(=O)N[C@@H](CNC(=O)C(C)C)C(=O)N[C@@H](CCCCNC(C)C)C(=O)N2CCC[C@H]2C(=O)N[C@H](C)C(N)=O)cc1 was tested, and the IC50 was 2 nM.
Molecule CC(=O)Nc1ccc(C[C@H](NC(=O)[C@H](CO)NC(=O)[C@@H](Cc2cccnc2)NC(=O)[C@H](NC(=O)[C@@H](Cc2ccc3ccccc3c2)NC(C)=O)N(C)C(=O)c2ccc(Cl)cc2)C(=O)N[C@H](Cc2ccc(NC(C)=O)cc2)C(=O)N[C@@H](CC(C)C)C(=O)N[C@@H](CCCCNC(C)C)C(=O)N2CCC[C@H]2C(=O)N[C@H](C)C(N)=O)cc1 has an IC50 of 1.2 nM.
CC(=O)Nc1ccc(C[C@H](NC(=O)[C@H](CO)NC(=O)[C@@H](Cc2cccnc2)NC(=O)[C@@H](NC(=O)c2cn[nH]c2N)NC(=O)[C@@H](Cc2ccc3ccccc3c2)NC(C)=O)C(=O)N[C@H](Cc2ccc(NC(C)=O)cc2)C(=O)N[C@@H](CC(C)C)C(=O)N[C@@H](CCCCNC(C)C)C(=O)N2CCC[C@H]2C(=O)N[C@H](C)C(N)=O)cc1 (single isomer, unassigned) showed an IC50 of over 1000 nM.
With CC(=O)Nc1ccc(C[C@H](NC(=O)[C@H](CO)NC(=O)[C@@H](Cc2cccnc2)NC(=O)[C@@H](Cc2ccc(Cl)cc2)NC(=O)[C@@H](Cc2ccc3ccccc3c2)NC(C)=O)C(=O)N[C@H](Cc2ccc(NC(C)=O)cc2)C(=O)N[C@H](C(=O)N[C@@H](CCCCNC(C)C)C(=O)N2CCC[C@H]2C(=O)N[C@H](C)C(N)=O)N(C)C(=O)C(C)C)cc1 the IC50 was 0.53 nM.
Work on CC(=O)Nc1ccc(C[C@H](NC(=O)[C@H](CO)NC(=O)[C@@H](Cc2cccnc2)NC(=O)[C@@H](Cc2ccc(Cl)cc2)NC(=O)[C@H](NC(C)=O)N(C)C(=O)c2ccc3ccccc3c2)C(=O)N[C@H](Cc2ccc(NC(C)=O)cc2)C(=O)N[C@@H](CC(C)C)C(=O)N[C@@H](CCCCNC(C)C)C(=O)N2CCC[C@H]2C(=O)N[C@H](C)C(N)=O)cc1 yielded an IC50 of 9.2 nM.
CC(=O)Nc1ccc(C[C@H](NC(=O)[C@H](CO)NC(=O)[C@@H](Cc2cccnc2)NC(=O)[C@@H](Cc2ccc(Cl)cc2)NC(=O)[C@@H](Cc2ccc3ccccc3c2)NC(C)=O)C(=O)N[C@H](Cc2ccc(NC(C)=O)cc2)C(=O)N[C@@H](NC(=O)C(C)C)C(=O)N[C@@H](CCCCNC(C)C)C(=O)N2CCC[C@H]2C(=O)N[C@H](C)C(N)=O)cc1 was tested, and the IC50 was 2 nM.
CC(=O)Nc1ccc(C[C@H](NC(=O)[C@H](CO)NC(=O)[C@@H](NC(=O)c2ccncc2)NC(=O)[C@@H](Cc2ccc(Cl)cc2)NC(=O)[C@@H](Cc2ccc3ccccc3c2)NC(C)=O)C(=O)N[C@H](Cc2ccc(NC(C)=O)cc2)C(=O)N[C@@H](CC(C)C)C(=O)N[C@@H](CCCCNC(C)C)C(=O)N2CCC[C@H]2C(=O)N[C@H](C)C(N)=O)cc1 (single isomer, unassigned) was tested, and the IC50 was 1.4 nM.
CC(=O)Nc1ccc(C[C@H](NC(=O)[C@H](CO)NC(=O)[C@@H](Cc2cccnc2)NC(=O)[C@@H](NC(=O)c2cnccn2)NC(=O)[C@@H](Cc2ccc3ccccc3c2)NC(C)=O)C(=O)N[C@H](Cc2ccc(NC(C)=O)cc2)C(=O)N[C@@H](CC(C)C)C(=O)N[C@@H](CCCCNC(C)C)C(=O)N2CCC[C@H]2C(=O)N[C@H](C)C(N)=O)cc1 was tested, and the IC50 was 2000 nM.
Molecule CC(=O)Nc1ccc(C[C@H](NC(=O)[C@H](CO)NC(=O)[C@@H](Cc2cccnc2)NC(=O)[C@@H](Cc2ccc(Cl)cc2)NC(=O)[C@@H](Cc2ccc3ccccc3c2)NC(C)=O)C(=O)N[C@H](Cc2ccc(NC(C)=O)cc2)C(=O)N[C@@H](NC(C)=O)C(=O)N[C@@H](CCCCNC(C)C)C(=O)N2CCC[C@H]2C(=O)N[C@H](C)C(N)=O)cc1 has an IC50 of 5 nM.
CC(=O)Nc1ccc(C[C@H](NC(=O)[C@H](CO)NC(=O)[C@@H](Cc2cccnc2)NC(=O)[C@@H](Cc2ccc(Cl)cc2)NC(=O)[C@@H](Cc2ccc3ccccc3c2)NC(C)=O)C(=O)N[C@H](Cc2ccc(NC(C)=O)cc2)C(=O)N[C@@H](CC(C)C)C(=O)N[C@@H](CCCCNC(C)C)C(=O)N2CCC[C@H]2C(=O)N[C@@H](C)C(N)=O)cc1 was tested, and the IC50 was 0.38 nM.
Work on CC(=O)Nc1ccc(C[C@H](NC(=O)[C@H](CO)NC(=O)[C@@H](Cc2cccnc2)NC(=O)[C@@H](Cc2ccc(Cl)cc2)NC(=O)[C@@H](Cc2ccc3ccccc3c2)NC(C)=O)C(=O)N[C@H](Cc2ccc(NC(C)=O)cc2)C(=O)N[C@@H](CC(C)C)C(=O)NC(NC(=O)CNC(=N)N)C(=O)N2CCC[C@H]2C(=O)N[C@H](C)C(N)=O)cc1 (stereo partly drawn) yielded an IC50 of 0.74 nM.
Work on CC(=O)Nc1ccc(C[C@H](NC(=O)[C@H](CO)NC(=O)[C@@H](Cc2cccnc2)NC(=O)[C@@H](Cc2ccc(Cl)cc2)NC(=O)[C@@H](Cc2ccc3ccccc3c2)NC(C)=O)C(=O)N[C@H](Cc2ccc(NC(C)=O)cc2)C(=O)N[C@@H](CC(C)C)C(=O)N[C@@H](CCCCNC(C)C)C(=O)N2CCC[C@H]2C(=O)N[C@H](C)C(N)=O)cc1 yielded an IC50 of 0.3 nM.
With CC(=O)Nc1ccc(C[C@H](NC(=O)[C@H](CO)NC(=O)[C@H](NC(=O)c2ccncc2)NC(=O)[C@@H](Cc2ccc(Cl)cc2)NC(=O)[C@@H](Cc2ccc3ccccc3c2)NC(C)=O)C(=O)N[C@H](Cc2ccc(NC(C)=O)cc2)C(=O)N[C@@H](CC(C)C)C(=O)N[C@@H](CCCCNC(C)C)C(=O)N2CCC[C@H]2C(=O)N[C@H](C)C(N)=O)cc1 (single isomer, unassigned) the IC50 was 220 nM.
With CC(=O)Nc1ccc(C[C@@H](NC(=O)[C@@H](NC(=O)c2ccc(NC(C)=O)cc2)NC(=O)[C@H](CO)NC(=O)[C@@H](Cc2cccnc2)NC(=O)[C@@H](Cc2ccc(Cl)cc2)NC(=O)[C@@H](Cc2ccc3ccccc3c2)NC(C)=O)C(=O)N[C@@H](CC(C)C)C(=O)N[C@@H](CCCCNC(C)C)C(=O)N2CCC[C@H]2C(=O)N[C@H](C)C(N)=O)cc1 the IC50 was 0.51 nM.
With CC(=O)Nc1ccc(C[C@H](NC(=O)[C@H](CO)NC(=O)[C@@H](Cc2cccnc2)NC(=O)[C@@H](Cc2ccc(Cl)cc2)NC(=O)[C@@H](Cc2ccc3ccccc3c2)NC(C)=O)C(=O)N[C@H](Cc2ccc(NC(C)=O)cc2)C(=O)N[C@@H](CC(C)C)C(=O)N[C@@H](CCCCNC(C)C)C(=O)N2CCC[C@H]2C(=O)N[C@H](N)C(N)=O)cc1 the IC50 was 0.48 nM.
CC(=O)Nc1ccc(C[C@H](NC(=O)[C@H](CO)NC(=O)[C@@H](Cc2cccnc2)NC(=O)[C@@H](Cc2ccc(Cl)cc2)NC(=O)[C@@H](Cc2ccc3ccccc3c2)NC(C)=O)C(=O)N[C@H](Cc2ccc(NC(C)=O)cc2)C(=O)N[C@@H](CC(C)C)C(=O)N[C@@H](CCCCNC(C)C)C(=O)N2CCC[C@H]2C(=O)N[C@@H](NC=O)C(N)=O)cc1 (single isomer, unassigned) was tested, and the IC50 was 0.62 nM.
CC(=O)Nc1ccc(C[C@H](NC(=O)[C@H](CO)NC(=O)[C@@H](Cc2cccnc2)NC(=O)[C@@H](Cc2ccc(Cl)cc2)NC(=O)[C@@H](Cc2ccc3ccccc3c2)NC(C)=O)C(=O)N[C@H](Cc2ccc(NC(C)=O)cc2)C(=O)N[C@@H](CC(C)C)C(=O)N[C@@H](C(=O)N2CCC[C@H]2C(=O)N[C@H](C)C(N)=O)N(C)C(=O)CCNC(C)C)cc1 (single isomer, unassigned) gave an IC50 of 2.4 nM.
For CC(=O)Nc1ccc(C[C@H](NC(=O)[C@H](NC(=O)[C@@H](Cc2cccnc2)NC(=O)[C@@H](Cc2ccc(Cl)cc2)NC(=O)[C@@H](Cc2ccc3ccccc3c2)NC(C)=O)N(C)C=O)C(=O)N[C@H](Cc2ccc(NC(C)=O)cc2)C(=O)N[C@@H](CC(C)C)C(=O)N[C@@H](CCCCNC(C)C)C(=O)N2CCC[C@H]2C(=O)N[C@H](C)C(N)=O)cc1 (single isomer, unassigned), the IC50 was 0.9 nM.
